In ChEMBL document CHEMBL3232854, “Agonists for the adenosine A1 receptor with tunable residence time. A Case for nonribose 4-amino-6-aryl-5-cyano-2-thiopyrimidines” (J Med Chem, 2014):

Key:
Adenosine receptor A1 [1] = target: T1, Adenosine receptor A1 (Homo sapiens, UniProt P30542); assay: Displacement of [3H]DPCPX from human adenosine A1 receptor expressed in CHO cell membranes after 1 hr by beta scintillation counting analysis
T1 sequence (P30542 whole entry): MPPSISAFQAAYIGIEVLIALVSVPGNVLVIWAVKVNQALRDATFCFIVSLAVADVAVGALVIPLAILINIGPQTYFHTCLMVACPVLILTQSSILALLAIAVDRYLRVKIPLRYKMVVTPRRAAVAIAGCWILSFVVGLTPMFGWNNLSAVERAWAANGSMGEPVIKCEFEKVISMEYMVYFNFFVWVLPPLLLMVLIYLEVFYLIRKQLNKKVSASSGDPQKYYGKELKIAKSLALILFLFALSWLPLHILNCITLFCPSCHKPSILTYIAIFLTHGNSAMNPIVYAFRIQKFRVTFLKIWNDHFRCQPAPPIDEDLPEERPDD
Outline: (§1)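 Membranes from CHO cells stably expressing human A1 receptor (5 μg protein) incubated with [3H]DPCPX in 25 mM Tris-HCl pH 7.4, 5 mM MgCl2, 0.1% CHAPS, 1 h at 25 °C; nonspecific binding with 100 μM CPA; GF/B filtration, three ice-cold washes, scintillation counting. Single 1 μM points from ≥2 experiments in duplicate; Ki by nonlinear regression (radioligand KD 1.6 nM), ≥3 experiments in duplicate.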

[2] = target: T2, Adenosine receptor A1 (Homo sapiens) (UniProt P30542); assay: Ratio for displacement of [3H]DPCPX from human adenosine A1 receptor expressed in CHO cell membranes at 10 times Ki after 15 mins by dual-point competition association assay to ratio for displacement of [3H]DPCPX from human adenosine A1 receptor expressed in CHO cell membranes 10 times Ki after 120 mins by dual-point competition association assay
T2 sequence (whole entry): T1 sequence (P30542 whole entry)

[3] = target: T2, Adenosine receptor A1 (Homo sapiens); assay: Agonist activity human adenosine A1 receptor expressed in CHO cell membranes assessed as stimulation of [35S]GTPgammaS binding at 100 times Ki preincubated for 30 mins followed by radioligand addition measured after 90 mins by beta scintillation counting analysis relative to N6-cyclopentyladenosine; format: functional
[4] = target: T3, Adenosine receptor A3 (Homo sapiens) (UniProt P0DMS8); assay: Displacement of [3H]PSB11 from human adenosine A3 receptor expressed in CHO cell membranes at 1 uM after 2 hrs by beta scintillation counting analysis relative to control
T3 sequence (whole entry): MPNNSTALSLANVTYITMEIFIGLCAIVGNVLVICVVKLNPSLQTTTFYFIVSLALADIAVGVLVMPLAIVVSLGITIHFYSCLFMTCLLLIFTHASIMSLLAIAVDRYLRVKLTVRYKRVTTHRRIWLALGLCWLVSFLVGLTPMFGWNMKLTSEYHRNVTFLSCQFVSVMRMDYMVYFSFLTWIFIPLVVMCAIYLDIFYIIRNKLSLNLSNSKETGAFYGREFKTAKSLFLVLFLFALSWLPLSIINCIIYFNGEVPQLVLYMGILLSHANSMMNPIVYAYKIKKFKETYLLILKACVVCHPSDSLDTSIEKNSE
Outline: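 CHO membranes stably expressing human A3 receptor (45 μg protein) incubated with [3H]PSB11 and 1 μM compound in 50 mM Tris-HCl pH 8.0, 10 mM MgCl2, 1 mM EDTA, 0.01% CHAPS, 2 h at 25 °C; nonspecific binding with 100 μM NECA; filtration, washes without CHAPS, scintillation counting; ≥2 experiments in duplicate.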

Adenosine receptor A2b = target: T4, Adenosine receptor A2b (Homo sapiens, UniProt P29275); assay: Displacement of [3H]PSB603 from human adenosine A2B receptor expressed in CHO cell membranes after 2 hrs by beta scintillation counting analysis
T4 sequence (P29275 whole entry): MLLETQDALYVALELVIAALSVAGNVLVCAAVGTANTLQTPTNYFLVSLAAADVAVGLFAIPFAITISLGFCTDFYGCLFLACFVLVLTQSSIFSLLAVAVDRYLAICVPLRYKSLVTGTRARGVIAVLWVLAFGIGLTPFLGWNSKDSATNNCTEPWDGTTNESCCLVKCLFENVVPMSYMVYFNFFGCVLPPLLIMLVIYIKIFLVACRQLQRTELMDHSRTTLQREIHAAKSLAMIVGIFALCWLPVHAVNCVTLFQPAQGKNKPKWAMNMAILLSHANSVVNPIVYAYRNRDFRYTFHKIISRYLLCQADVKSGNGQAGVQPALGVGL

[5] = target: Adenosine receptor A2a (Homo sapiens) (UniProt P29274); assay: Displacement of [3H]ZM241385 from human adenosine A2A receptor expressed in HEK293 cell membranes at 1 uM after 2 hrs by beta scintillation counting analysis relative to control
Chain of Adenosine receptor A2a (Homo sapiens) (P29274 whole entry): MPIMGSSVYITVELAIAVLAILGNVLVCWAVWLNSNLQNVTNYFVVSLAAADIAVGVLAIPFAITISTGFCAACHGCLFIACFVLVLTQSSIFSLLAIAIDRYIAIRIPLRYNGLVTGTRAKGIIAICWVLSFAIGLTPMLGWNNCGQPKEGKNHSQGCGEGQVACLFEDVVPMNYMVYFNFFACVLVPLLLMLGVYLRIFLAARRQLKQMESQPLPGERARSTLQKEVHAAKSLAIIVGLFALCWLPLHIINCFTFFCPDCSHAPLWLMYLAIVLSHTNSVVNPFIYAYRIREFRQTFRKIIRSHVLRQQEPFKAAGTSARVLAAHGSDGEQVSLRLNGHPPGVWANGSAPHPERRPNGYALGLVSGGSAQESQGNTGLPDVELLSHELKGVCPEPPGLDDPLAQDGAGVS
Outline: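 HEK 293 membranes stably expressing human A2A receptor (25 μg protein) incubated with [3H]ZM241385 in 50 mM Tris-HCl pH 7.4, 2 h at 25 °C; compounds at 1 μM; nonspecific binding with 100 μM CPA; GF/B filtration, ice-cold washes, scintillation counting; ≥2 experiments in duplicate.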

[6] = target: T2, Adenosine receptor A1 (Homo sapiens); assay: Agonist activity human adenosine A1 receptor expressed in CHO cell membranes assessed as stimulation of [35S]GTPgammaS binding preincubated for 30 mins followed by radioligand addition measured after 90 mins by beta scintillation counting analysis relative to N6-cyclopentyladenosine; format: functional
Adenosine receptor A1 [7] = target: T1, Adenosine receptor A1; assay: Agonist activity human adenosine A1 receptor expressed in CHO cell membranes assessed as stimulation of [35S]GTPgammaS binding preincubated for 30 mins followed by radioligand addition measured after 90 mins by beta scintillation counting analysis; format: functional
[8] = target: T5, Adenosine receptor A2b (Homo sapiens) (UniProt P29275); assay: Displacement of [3H]PSB603 from human adenosine A2B receptor expressed in CHO cell membranes at 1 uM after 2 hrs by beta scintillation counting analysis relative to control
T5 sequence (whole entry): T4 sequence (P29275 whole entry)

[9] = target: T2, Adenosine receptor A1 (Homo sapiens); assay: Displacement of [3H]DPCPX from human adenosine A1 receptor expressed in CHO cell membranes assessed as residence time on receptor at 10 times Ki after 90 mins by competition association assay
Adenosine receptor A1 [10] = target: T1, Adenosine receptor A1; assay: Agonist activity at human adenosine A1 receptor expressed in HEK293 cells assessed as […] in intracellular cAMP level after 30 mins by EIA; format: functional, cell-based
Adenosine receptor A1 [11] = target: T1, Adenosine receptor A1; assay: Agonist activity at adenosine A1 receptor (unknown origin) expressed in CHO cells assessed as […] in intracellular cAMP level by RIA; format: functional, cell-based
[12] = target: T2, Adenosine receptor A1 (Homo sapiens); assay: Displacement of [3H]DPCPX from human adenosine A1 receptor expressed in CHO cell membranes at 1 uM after 1 hr by beta scintillation counting analysis relative to control; outline: as §1

Compound | Ki (Adenosine receptor A1 [1]) | Ratio [2] | TIME [9] | other results
N#Cc1c(N)nc(SCc2coc(-c3ccc(Cl)cc3)n2)nc1-c1ccc2c(c1)OCO2 | 15 nM | 1.17 | – | –
N#Cc1c(N)nc(SCc2csc(-c3ccc(C(F)(F)F)cc3)n2)nc1-c1ccc2c(c1)OCO2 | 18 nM | 1.2 | – | –
N#Cc1c(N)nc(SCc2coc(-c3cccc(F)c3)n2)nc1-c1ccc2c(c1)OCO2 | 15 nM | 1.24 | 0.0508 h | –
N#Cc1c(N)nc(SCc2csc(-c3cccc(Cl)c3)n2)nc1-c1ccc2c(c1)OCO2 | 42 nM | 1.24 | 0.5 h | –
CCN(CC)CCN1CCN(C(=O)CCc2cccc(CSc3nc(N)c(C#N)c(-c4ccc(NC(C)=O)cc4)n3)n2)CC1 | – | – | – | EC50 (Adenosine receptor A1 [10]): 1 nM
N#Cc1c(N)nc(SCc2csc(-c3ccccc3Cl)n2)nc1-c1ccc2c(c1)OCO2 | 75 nM | 1.29 | 0.588 h | –
N#Cc1c(N)nc(SCc2csc(-c3ccc(Cl)cc3)n2)nc1-c1ccc2c(c1)OCO2 | 14 nM | 1.64 | 0.857 h | Emax [6]: 71%; inhibition [4]: 4.5%; EC50 (Adenosine receptor A1 [7]): 4.9 nM; inhibition [8]: 0%; inhibition [5]: 4.5%
N#Cc1c(N)nc(SCc2csc(-c3ccc(Cl)cc3)n2)c(C#N)c1-c1ccc(OCCO)cc1 [CAPADENOSON] | – | 1.42 | – | EC50 (Adenosine receptor A1 [11]): 0.1 nM
CC(=O)Nc1ccc(-c2nc(SCc3csc(-c4ccc(Cl)cc4)n3)nc(N)c2C#N)cc1 | 14 nM | 0.97 | – | Emax [6]: 112%; inhibition [4]: 5.5%; EC50 (Adenosine receptor A1 [7]): 3.9 nM; inhibition [8]: 2.5%; inhibition [5]: 44%
N#Cc1c(N)nc(SCc2csc(-c3ccc(Cl)c(Cl)c3)n2)nc1-c1ccc2c(c1)OCO2 | – | – | – | inhibition [12]: 23%
CN(C)c1ccc(-c2nc(SCc3csc(-c4ccc(Cl)cc4)n3)nc(N)c2C#N)cc1 | 233 nM | – | – | –
N#Cc1c(N)nc(SCc2csc(-c3ccc(Cl)cc3)n2)nc1-c1ccc(O)cc1 | 15 nM | 0.99 | – | –
N#Cc1c(N)nc(SCc2csc(-c3cccc(F)c3)n2)nc1-c1ccc2c(c1)OCO2 | 14 nM | 1.24 | 0.55 h | –
CCOc1ccc(-c2nc(SCc3csc(-c4ccc(Cl)cc4)n3)nc(N)c2C#N)cc1 | – | – | – | inhibition [12]: 49%
N#Cc1c(N)nc(SCc2c[nH]cn2)nc1-c1ccc2c(c1)OCO2 | 83 nM | 1.15 | – | –
Cc1ccc(-c2nc(SCc3csc(-c4ccc(Cl)cc4)n3)nc(N)c2C#N)cc1 | – | – | – | inhibition [12]: 44%
N#Cc1c(N)nc(SCc2coc(-c3ccc(F)cc3)n2)nc1-c1ccc2c(c1)OCO2 | 20 nM | 1.01 | – | –
N#Cc1c(N)nc(SCc2csc(-c3ccc(Cl)cc3)n2)nc1-c1ccc(OC(F)(F)F)cc1 | 185 nM | – | – | –
COc1ccc(-c2nc(SCc3csc(-c4ccc(Cl)cc4)n3)nc(N)c2C#N)cc1 | – | – | – | inhibition [12]: 73%

More lines, in order of falling Ki (Adenosine receptor A1 [1]), values ahead:

Ki (Adenosine receptor A1 [1]) | Ratio [2] | TIME [9] | Compound | other results
12 nM | 1.46 | 0.375 h | N#Cc1c(N)nc(SCc2csc(-c3ccccc3F)n2)nc1-c1ccc2c(c1)OCO2 | –
11 nM | 0.95 | – | N#Cc1c(N)nc(SCc2csc(-c3ccc([N+](=O)[O-])cc3)n2)nc1-c1ccc2c(c1)OCO2 | –
9.9 nM | 1.4 | 1.06 h | N#Cc1c(N)nc(SCc2csc(-c3ccc(I)cc3)n2)nc1-c1ccc2c(c1)OCO2 | Emax [6]: 82%; inhibition [4]: 9%; EC50 (Adenosine receptor A1 [7]): 9.5 nM; inhibition [8]: 7.5%; inhibition [5]: 2.5%
9.7 nM | 0.93 | – | N#Cc1c(N)nc(SCc2cscn2)nc1-c1ccc2c(c1)OCO2 | Emax [3]: 27%; inhibition [4]: 35%; Ki (Adenosine receptor A2b): 42 nM; inhibition [5]: 31%
8.9 nM | 1.24 | 0.538 h | N#Cc1c(N)nc(SCc2csc(-c3ccc(Cl)cc3)n2)nc1-c1ccccc1 | –
6.7 nM | 1.22 | 0.575 h | N#Cc1c(N)nc(SCc2csc(-c3ccc(F)cc3)n2)nc1-c1ccc2c(c1)OCO2 | –
6.3 nM | 1.17 | – | N#Cc1c(N)nc(SCc2csc(C3CCCCC3)n2)nc1-c1ccc2c(c1)OCO2 | –
5.2 nM | 1.67 | 0.983 h | N#Cc1c(N)nc(SCc2csc(-c3ccc(Br)cc3)n2)nc1-c1ccc2c(c1)OCO2 | Emax [6]: 60%; inhibition [4]: -1.8%; EC50 (Adenosine receptor A1 [7]): 4.6 nM; inhibition [8]: 1.7%; inhibition [5]: 2.9%
4.8 nM | 1.18 | – | N#Cc1c(N)nc(SCc2csc(-c3ccc(Cl)cc3)n2)nc1-c1ccc(OCCO)cc1 | Emax [6]: 99%; inhibition [4]: 3%; EC50 (Adenosine receptor A1 [7]): 12 nM; inhibition [8]: 3.5%; inhibition [5]: 10%
3.1 nM | 1.15 | – | Cc1ccc(-c2nc(CSc3nc(N)c(C#N)c(-c4ccc5c(c4)OCO5)n3)cs2)cc1 | –
2.5 nM | 0.93 | – | N#Cc1c(N)nc(SCc2csc(-c3ccc4c(c3)OCO4)n2)nc1-c1ccc2c(c1)OCO2 | –
2.4 nM | 1.1 | – | N#Cc1c(N)nc(SCc2csc(-c3ccccc3)n2)nc1-c1ccc2c(c1)OCO2 | Emax [6]: 84%; inhibition [4]: 24%; EC50 (Adenosine receptor A1 [7]): 4.6 nM; inhibition [8]: 20%; inhibition [5]: -2%
1.9 nM | 0.81 | 0.02 h | N#Cc1c(N)nc(SCc2csc(N3CCOCC3)n2)nc1-c1ccc2c(c1)OCO2 | Emax [6]: 65%; inhibition [4]: 18%; EC50 (Adenosine receptor A1 [7]): 1.8 nM; inhibition [8]: 12%; inhibition [5]: 21%
1.8 nM | 1 | – | COc1ccc(-c2nc(CSc3nc(N)c(C#N)c(-c4ccc5c(c4)OCO5)n3)cs2)cc1 | Emax [6]: 104%; inhibition [4]: 11%; EC50 (Adenosine receptor A1 [7]): 1.9 nM; inhibition [8]: 3.5%; inhibition [5]: 3.2%
